Measurements published in ChEMBL document CHEMBL4619817, “Stereochemical Differences in Fluorocyclopropyl Amides Enable Tuning of Btk Inhibition and Off-Target Activity” (ACS Med Chem Lett, 2020).

Experiment: Lipophilicity, logD of compound at 7.4 by the LC/MS based microscale shake flask method
Type: physicochemical
Settings: octanol/water, pH 7.4
Method in brief: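 LogD measured by high-throughput microscale shake flask with LC tandem MS quantitation.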

SMILES	logD
Cn1cc(-c2ccnc(N3CCn4c(cc5c4CC(C)(C)C5)C3=O)c2CO)cc(NC(=O)[C@@H]2C[C@@H]2F)c1=O	2.5
Cn1cc(-c2ccnc(N3CCn4c(cc5c4CC(C)(C)C5)C3=O)c2CO)cc(NC(=O)[C@H]2C[C@H]2F)c1=O	2.3
Cn1cc(-c2ccnc(N3CCn4c(cc5c4CC(C)(C)C5)C3=O)c2CO)cc(NC(=O)C2CC2)c1=O	3
Cn1cc(-c2ccnc(N3CCn4c(cc5c4CC(C)(C)C5)C3=O)c2CO)cc(NC(=O)[C@@H]2CCCO2)c1=O	2.1
CC(=O)Nc1cc(-c2ccnc(N3CCn4c(cc5c4CC(C)(C)C5)C3=O)c2CO)cn(C)c1=O	2.1
Cn1nc(-c2ccnc(-n3ncc4cc(C(C)(C)C)cc(F)c4c3=O)c2CO)cc(NC(=O)[C@@H]2C[C@@H]2F)c1=O	1.7
Cn1cc(-c2ccnc(N3CCn4c(cc5c4CC(C)(C)C5)C3=O)c2CO)cc(NC(=O)CC2CC2)c1=O	3.4
Cn1cc(-c2ccnc(-n3ncc4cc(C(C)(C)C)cc(F)c4c3=O)c2CO)nc(NC(=O)[C@@H]2C[C@@H]2F)c1=O	1.3
Cn1cc(-c2ccnc(N3CCn4c(cc5c4CC(C)(C)C5)C3=O)c2CO)cc(NC(=O)CN2CCOCC2)c1=O	2.3
Cn1cc(-c2ccnc(-n3ncc4cc(C(C)(C)C)cc(F)c4c3=O)c2CO)cc(NC(=O)[C@H]2C[C@H]2F)c1=O	2
CCC(=O)Nc1cc(-c2ccnc(N3CCn4c(cc5c4CC(C)(C)C5)C3=O)c2CO)cn(C)c1=O	2.5
Cn1cc(-c2ccnc(-n3ncc4c5c(sc4c3=O)CCCC5)c2CO)cc(NC(=O)C2CC2)c1=O	2.1
CCCC(=O)Nc1cc(-c2ccnc(N3CCn4c(cc5c4CC(C)(C)C5)C3=O)c2CO)cn(C)c1=O	2.6
C[C@H]1CN(C2COC2)CCN1c1ccc(Nc2cc(-c3ccnc(N4CCn5c(cc6c5CC(C)(C)C6)C4=O)c3CO)cn(C)c2=O)nc1 [FENEBRUTINIB]	1.6

Experiment: Metabolic stability in human liver microsomes assessed as intrinsic clearance at 1 uM measured upto 60 mins by LC-MS/MS analysis
Type: ADME, Microsome
Settings: read-out: CLH

SMILES	CLint scaled at 1 µM [mL/min/kg]
Cn1cc(-c2ccnc(N3CCn4c(cc5c4CC(C)(C)C5)C3=O)c2CO)cc(NC(=O)C2CC2)c1=O	5.3
Cn1nc(-c2ccnc(-n3ncc4cc(C(C)(C)C)cc(F)c4c3=O)c2CO)cc(NC(=O)[C@@H]2C[C@@H]2F)c1=O	7.4
Cn1cc(-c2ccnc(-n3ncc4cc(C(C)(C)C)cc(F)c4c3=O)c2CO)nc(NC(=O)[C@@H]2C[C@@H]2F)c1=O	< 3.9
Cn1cc(-c2ccnc(-n3ncc4cc(C(C)(C)C)cc(F)c4c3=O)c2CO)cc(NC(=O)[C@H]2C[C@H]2F)c1=O	5.5
Cn1cc(-c2ccnc(-n3ncc4c5c(sc4c3=O)CCCC5)c2CO)cc(NC(=O)C2CC2)c1=O	7.4
C[C@H]1CN(C2COC2)CCN1c1ccc(Nc2cc(-c3ccnc(N4CCn5c(cc6c5CC(C)(C)C6)C4=O)c3CO)cn(C)c2=O)nc1 [FENEBRUTINIB]	9.5

Experiment: Metabolic stability in rat liver microsomes assessed as intrinsic clearance at 1 uM measured upto 60 mins by LC-MS/MS analysis
Type: ADME, Microsome
Settings: read-out: CLH

SMILES	CLint scaled at 1 µM [mL/min/kg]
Cn1cc(-c2ccnc(N3CCn4c(cc5c4CC(C)(C)C5)C3=O)c2CO)cc(NC(=O)C2CC2)c1=O	7.2
Cn1nc(-c2ccnc(-n3ncc4cc(C(C)(C)C)cc(F)c4c3=O)c2CO)cc(NC(=O)[C@@H]2C[C@@H]2F)c1=O	16
Cn1cc(-c2ccnc(-n3ncc4cc(C(C)(C)C)cc(F)c4c3=O)c2CO)nc(NC(=O)[C@@H]2C[C@@H]2F)c1=O	13
Cn1cc(-c2ccnc(-n3ncc4cc(C(C)(C)C)cc(F)c4c3=O)c2CO)cc(NC(=O)[C@H]2C[C@H]2F)c1=O	11
Cn1cc(-c2ccnc(-n3ncc4c5c(sc4c3=O)CCCC5)c2CO)cc(NC(=O)C2CC2)c1=O	8.4
C[C@H]1CN(C2COC2)CCN1c1ccc(Nc2cc(-c3ccnc(N4CCn5c(cc6c5CC(C)(C)C6)C4=O)c3CO)cn(C)c2=O)nc1 [FENEBRUTINIB]	14

Experiment: Apparent permeability from apical to basolateral side in MDCK cells at 10 uM incubated for 3 hrs by LC-MS/MS analysis
Type: ADME, cell-based, Canis lupus familiaris
Settings: dog

SMILES	Papp A→B at 3 h, 10 µM [×10⁻⁶ cm/s]
Cn1cc(-c2ccnc(-n3ncc4cc(C(C)(C)C)cc(F)c4c3=O)c2CO)cc(NC(=O)[C@H]2C[C@H]2F)c1=O	6.4
C[C@H]1CN(C2COC2)CCN1c1ccc(Nc2cc(-c3ccnc(N4CCn5c(cc6c5CC(C)(C)C6)C4=O)c3CO)cn(C)c2=O)nc1 [FENEBRUTINIB]	15.1

Experiment: Clearance in Sprague-Dawley rat at 0.2 mg/kg, iv measured upto 8 hrs by LC-MS/MS analysis
Type: ADME, organism-based
Settings: in vivo

SMILES	clearance [mL/min/kg]
C[C@H]1CN(C2COC2)CCN1c1ccc(Nc2cc(-c3ccnc(N4CCn5c(cc6c5CC(C)(C)C6)C4=O)c3CO)cn(C)c2=O)nc1 [FENEBRUTINIB]	22

Experiment: Oral bioavailability in Sprague-Dawley rat at 1 mg/kg measured upto 8 hrs by LC-MS/MS analysis
Type: ADME, organism-based
Settings: in vivo

SMILES	bioavailability [%]
C[C@H]1CN(C2COC2)CCN1c1ccc(Nc2cc(-c3ccnc(N4CCn5c(cc6c5CC(C)(C)C6)C4=O)c3CO)cn(C)c2=O)nc1 [FENEBRUTINIB]	96

Experiment: Unbound clearance in Sprague-Dawley rat at 1 mg/kg, po measured upto 8 hrs by LC-MS/MS analysis
Type: ADME, organism-based
Settings: in vivo

SMILES	CL free [mL/min/kg]
C[C@H]1CN(C2COC2)CCN1c1ccc(Nc2cc(-c3ccnc(N4CCn5c(cc6c5CC(C)(C)C6)C4=O)c3CO)cn(C)c2=O)nc1 [FENEBRUTINIB]	314

Experiment: Clearance in Beagle dog at 1 mg/kg, iv measured upto 24 hrs by LC-MS/MS analysis
Type: ADME, organism-based, Canis lupus familiaris
Settings: in vivo

SMILES	clearance [mL/min/kg]
C[C@H]1CN(C2COC2)CCN1c1ccc(Nc2cc(-c3ccnc(N4CCn5c(cc6c5CC(C)(C)C6)C4=O)c3CO)cn(C)c2=O)nc1 [FENEBRUTINIB]	12

Experiment: Metabolic stability in dog Hepatocyte assessed as intrinsic clearance at 1 uM measured upto 60 mins by LC-MS/MS analysis
Type: ADME, cell-based, Canis lupus familiaris
Settings: hepatocytes, read-out: CLH

SMILES	CLint scaled at 1 µM [mL/min/kg]
C[C@H]1CN(C2COC2)CCN1c1ccc(Nc2cc(-c3ccnc(N4CCn5c(cc6c5CC(C)(C)C6)C4=O)c3CO)cn(C)c2=O)nc1 [FENEBRUTINIB]	< 21

Experiment: Metabolic stability in rat Hepatocyte assessed as intrinsic clearance at 1 uM measured upto 60 mins by LC-MS/MS analysis
Type: ADME, cell-based
Settings: hepatocytes, read-out: CLH

SMILES	CLint scaled at 1 µM [mL/min/kg]
C[C@H]1CN(C2COC2)CCN1c1ccc(Nc2cc(-c3ccnc(N4CCn5c(cc6c5CC(C)(C)C6)C4=O)c3CO)cn(C)c2=O)nc1 [FENEBRUTINIB]	10

Experiment: Oral bioavailability in Beagle dog at 5 mg/kg measured upto 24 hrs by LC-MS/MS analysis
Type: ADME, organism-based, Canis lupus familiaris
Settings: in vivo

SMILES	bioavailability [%]
C[C@H]1CN(C2COC2)CCN1c1ccc(Nc2cc(-c3ccnc(N4CCn5c(cc6c5CC(C)(C)C6)C4=O)c3CO)cn(C)c2=O)nc1 [FENEBRUTINIB]	130

Experiment: Metabolic stability in human Hepatocyte assessed as intrinsic clearance at 1 uM measured upto 60 mins by LC-MS/MS analysis
Type: ADME, cell-based
Settings: hepatocytes, read-out: CLH

SMILES	CLint scaled at 1 µM [mL/min/kg]
C[C@H]1CN(C2COC2)CCN1c1ccc(Nc2cc(-c3ccnc(N4CCn5c(cc6c5CC(C)(C)C6)C4=O)c3CO)cn(C)c2=O)nc1 [FENEBRUTINIB]	9.3

Experiment: Metabolic stability in dog liver microsomes assessed as intrinsic clearance at 1 uM measured upto 60 mins by LC-MS/MS analysis
Type: ADME, Canis lupus familiaris, Microsome
Settings: read-out: CLH

SMILES	CLint scaled at 1 µM [mL/min/kg]
C[C@H]1CN(C2COC2)CCN1c1ccc(Nc2cc(-c3ccnc(N4CCn5c(cc6c5CC(C)(C)C6)C4=O)c3CO)cn(C)c2=O)nc1 [FENEBRUTINIB]	29
